According to ChEMBL document CHEMBL1123456, “A novel class of conformationally restricted heterocyclic muscarinic agonists” (J Med Chem, 1986):

Tests used:
[1] = Dissociation constant (pKa); assay type: physicochemical
Procedure, shortened: (§1)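 pKa values measured in water at 25 °C by a previously published method.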

[2] = target: Muscarinic acetylcholine receptor; assay: Inhibition of binding of radioactive N-propylbenzilycholine mustard ([3H]-PrBCM) to rat brain membranes; assay type: cell membranes, Membrane
[3] = target: Muscarinic acetylcholine receptor; assay: In vitro antagonistic activity against peripheral Muscarinic acetylcholine receptor in guinea pig ileum as inhibition of acetylcholine induced muscle contraction; assay type: functional, tissue-based
Procedure, shortened: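 Guinea pigs were killed by a blow to the head and exsanguinated. A 30 mm ileum segment was held isotonically in Tyrode solution at 37 °C in an organ bath. IC50 was obtained by log probit analysis.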

[4] = pKa value is determined; assay type: physicochemical; procedure, shortened: as §1

SMILES	pKa [1]	IC50 [2]	IC50 [3]	pKa [4]
C=CCOc1noc2c1CNCC2.Cl	7.5	9.6 µM	–	–
CCOc1noc2c1CN(C)CC2.Cl	6.6	2.4 µM	–	–
COc1noc2c1CN(C)CC2.Cl	6.6	27 µM	–	–
C/C=C/COc1noc2c1CNCC2.Cl	7.7	14 µM	> 50 µM	–
CC(C)COc1noc2c1CNCC2.Cl	7.7	> 50 µM	49 µM	–
COc1noc2c1CNCC2.Cl	–	45 µM	–	7.5
CCN1CCc2onc(OC)c2C1.Cl	7	15 µM	–	–
Cl.c1ccc(COc2noc3c2CNCC3)cc1	7.5	32 µM	48 µM	–
CCOc1noc2c1CNCC2.Cl	–	6 µM	–	7.6
CC(C)Oc1noc2c1CNCC2.Cl	7.5	3.5 µM	11 µM	–
C#CCOc1noc2c1CNCC2.Cl	7.6	5.8 µM	–	–
C=C(Br)COc1noc2c1CNCC2.Cl	7.6	13 µM	22 µM	–
CCCOc1noc2c1CNCC2.Cl	7.6	10 µM	35 µM	–
CCCCOc1noc2c1CNCC2.Cl	7.6	15 µM	> 50 µM	–
CC#CCOc1noc2c1CNCC2.Cl	7.6	5.2 µM	–	–
COc1noc2c1CN(Cc1ccccc1)CC2.Cl	6.1	> 50 µM	> 50 µM	–
COC(=O)C1=CCCN(C)C1 [ARECOLINE]	7.8	–	–	–
COC(=O)C1=CCCNC1 [NORARECOLINE]	8.7	30 µM	–	–
